Measured values collected from several papers.
Compare with care: the assays were run in different laboratories.
Matrix: plasma

SMILES | system | conditions | Cmax
Cn1c(=O)oc2ccc(-c3ccc(C[C@@H](C#N)NC(=O)[C@@H]4CNCCCO4)cc3)cc21 | male human | oral, 35 mg, single dose, healthy volunteers | 668 nM
C[C@@H](Oc1ccc(S(C)(=O)=O)cc1C(=O)N1C[C@@H]2C[C@]2(c2cc(C(F)(F)F)on2)C1)C(F)(F)F | human | oral, 25 mg, fed, tablet | 312 nM
CNC(=O)c1cc(Oc2ccc(NC(=O)Nc3cc(C(C)(C)C)nn3-c3ccc4ncccc4c3)c(F)c2)ccn1 | human | oral, 100 mg, multiple doses, twice daily | 114 ng/mL
COc1cc(C(=O)NC2CCN(C)CC2)c(F)cc1Nc1ncc(C(F)(F)F)c(Oc2cccc3c2C(=O)N(C)C3)n1 | human | oral, 100 mg, single dose, patients | 1320 nM
CC(C)(Sc1ccncc1-c1ccc(C#N)c2ccccc12)C(=O)O | male human | oral, 20 mg, single dose, fed, healthy volunteers | 181 ng/mL
CC(C)n1cc(C#N)c2cc(-n3cc(C(=O)O)cn3)ccc21 | human | oral, 10 mg, single dose, fasted, healthy volunteers | 313 ng/mL
CCc1nc2c(C)cc(N3CCN(CC(=O)N4CC(O)C4)CC3)cn2c1N(C)c1nc(-c2ccc(F)cc2)c(C#N)s1 | human | oral, 1000 mg, fed, healthy volunteers | 13200 ng/mL
FC(F)(F)c1ccc(CNc2ccc(Cc3c[nH]c4ncc(Cl)cc34)cn2)cn1 | human | oral, 1000 mg, multiple doses, patients | 4440 ng/mL
CC(C)(O)c1ccccc1-c1ccc2[nH]c(/C=C/c3ccc(C(F)(F)F)cc3)nc2c1 | male human | oral, 30 mg, single dose, fasted, healthy volunteers | 91.8 ng/mL
Br.Cc1ccc(Sc2ccccc2N2CCNCC2)c(C)c1 | human | oral, 10 mg, multiple doses, steady state, healthy volunteers | 18 ng/mL
C/C(=C\c1csc(C)n1)[C@@H]1C[C@@H]2O[C@]2(C)CCC[C@H](C)[C@H](O)[C@@H](C)C(=O)C(C)(C)[C@@H](O)CC(=O)N1 | human | intravenous, 15 mg/m², patients | 89.6 ng/mL
COc1cc2c(cc1OC)CN(CCc1ccc(NC(=O)c3cc(OC)c(OC)cc3NC(=O)c3cnc4ccccc4c3)cc1)CC2 | human | intravenous, 1 mg/kg, patients | 2200 nM
CCCOc1ccc([C@H]2CNC(=O)N2c2ccc3[nH]cnc3c2)cc1 | human | oral, 200 mg, fasted, healthy volunteers | 989 ng/mL
COc1ccc([C@@H]2CN(C(=O)[C@@H](O)CO)C[C@@]2(C)[C@@H](C)O)cc1OC1CN(c2ccc(C)cn2)C1 | human | oral, 5 mg, single dose, healthy volunteers | 213 ng/mL
COCCOc1cnc2ccn([C@H](C)c3nnc4c(F)cc(-c5cnn(C)c5)cn34)c(=O)c2c1 | human | oral, 200 mg, multiple doses, once daily, patients | 3760 ng/mL
Cc1ccc(C(=O)N(CCCN)[C@@H](c2oc3cc(Cl)ccc3c(=O)c2Cc2ccccc2)C(C)C)cc1 | human | intravenous, 2 mg/m², single dose, patients, infusion | 233 ng/mL
CO[C@H]1CC[C@H](N2C(=O)CNc3ncc(-c4ccc(C(C)(C)O)nc4)nc32)CC1 | human | oral, 45 mg, multiple doses, patients | 417 ng/mL
C[C@@]1(c2cc(NC(=O)c3ccc(C#N)cn3)ccc2F)C=CSC(N)=N1 | human | oral, 1 mg, single dose | 5.62 ng/mL
